Measured values from ChEMBL document CHEMBL1125680, “Quinazolinone cholecystokinin-B receptor ligands” (J Med Chem, 1991).

Target: T1, Cholecystokinin receptor type A (Rattus norvegicus) (UniProt P30551)
T1 sequence (whole entry): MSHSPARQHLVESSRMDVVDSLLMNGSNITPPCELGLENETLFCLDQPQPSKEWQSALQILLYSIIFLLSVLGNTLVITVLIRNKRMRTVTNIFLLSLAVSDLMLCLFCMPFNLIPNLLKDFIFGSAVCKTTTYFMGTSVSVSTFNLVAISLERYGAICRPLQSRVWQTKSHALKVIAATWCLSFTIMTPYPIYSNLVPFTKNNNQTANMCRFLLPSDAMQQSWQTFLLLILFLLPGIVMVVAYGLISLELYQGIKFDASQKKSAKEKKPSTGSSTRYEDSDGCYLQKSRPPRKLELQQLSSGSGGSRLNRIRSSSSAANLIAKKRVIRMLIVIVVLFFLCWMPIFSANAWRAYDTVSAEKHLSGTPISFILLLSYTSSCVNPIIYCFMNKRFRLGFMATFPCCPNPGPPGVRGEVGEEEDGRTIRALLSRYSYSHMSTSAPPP
Experiment: Inhibition of [3H]-labeled L-364,718 binding to Cholecystokinin type A receptor in rat pancreas
Conditions: concentration not given here

Compared with `CC(C)Oc1cccc(-n2c(CCc3c[nH]c4ccc(Br)cc34)nc3ccccc3c2=O)c1`, `COc1cccc(-n2c(CCc3c[nH]c4ccc(Br)cc34)nc3ccccc3c2=O)c1` is higher in inhibition: -6% for the first, 5% for the second.

First: CCc1cccc(-n2c(CCc3c[nH]c4ccc(Br)cc34)nc3ccccc3c2=O)c1
Second: O=c1c2ccccc2nc(CCc2c[nH]c3ccccc23)n1-c1cccc(C(F)(F)F)c1
The inhibition of the first is lower: -5% for the first, 6% for the second.

Target: T2, Gastrin/cholecystokinin type B receptor (Mus musculus) (UniProt P56481)
T2 sequence (whole entry): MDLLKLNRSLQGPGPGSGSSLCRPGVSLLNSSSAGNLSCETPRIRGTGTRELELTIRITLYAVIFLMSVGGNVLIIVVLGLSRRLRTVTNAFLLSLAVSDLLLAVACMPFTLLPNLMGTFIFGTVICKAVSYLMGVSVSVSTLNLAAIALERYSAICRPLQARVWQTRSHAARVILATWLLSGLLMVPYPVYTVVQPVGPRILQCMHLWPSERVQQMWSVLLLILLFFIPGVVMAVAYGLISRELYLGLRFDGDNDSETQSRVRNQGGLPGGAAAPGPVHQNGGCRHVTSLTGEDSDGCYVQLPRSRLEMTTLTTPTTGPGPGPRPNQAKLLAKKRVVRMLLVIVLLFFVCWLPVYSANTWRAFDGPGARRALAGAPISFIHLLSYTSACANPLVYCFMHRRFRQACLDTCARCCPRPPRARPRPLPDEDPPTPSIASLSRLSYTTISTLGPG
Experiment: Inhibition of [125I]-labeled CCK-8 sulfate binding to cholecystokinin type B receptor in mouse brain membranes
Format: cell membranes
Conditions: Membrane, concentration not given here
In short: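 Mouse brain membranes as the CCK-B receptor source, with 125I-labelled CCK-8 sulfate as the radioligand, following the Chang and Lotti method.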

Going from `O=c1c2ccccc2nc(CCc2c[nH]c3ccccc23)n1-c1ccccc1F` to `O=c1c2ccccc2nc(CCc2c[nH]c3ccccc23)n1-c1ccccc1Cl`, the inhibition falls from 75% to 44%.

Going from `COc1ccccc1-n1c(CCc2c[nH]c3ccccc23)nc2ccccc2c1=O` to `O=c1c2ccccc2nc(CCc2c[nH]c3ccccc23)n1-c1ccccc1C(F)(F)F`, the inhibition falls from 74% to 35%.

Target: T3, Gastrin/cholecystokinin type B receptor (Mus musculus, UniProt P56481)
T3 sequence (P56481 whole entry): T2 sequence (whole entry)
Experiment: Inhibition of [125I]CCK-8 sulfate binding to cholecystokinin type B receptor in mouse brain membranes.
Format: cell membranes
Conditions: not given

`O=c1c2ccccc2nc(CCc2c[nH]c3ccc(Br)cc23)n1-c1cccc(OC2CCCC2)c1` and `CCCOc1cccc(-n2c(CCc3c[nH]c4ccc(Br)cc34)nc3ccccc3c2=O)c1` are within 1.5-fold of each other in IC50: 67 nM for the first, 58 nM for the second.

`O=c1c2ccccc2nc(CCc2c[nH]c3ccccc23)n1-c1cccc(C(F)(F)F)c1` showed an IC50 of 480 nM.
